Assay outcomes deposited in PubChem BioAssay by several laboratories.
NR1D1 modulator – modulates human Rev-erb alpha binding to DNA | activity, % at 10 µM | AID 1259318 | P20393 | Rev-erbα–FITC-DNA binding, fluorescence polarization, 90 min | 370,000 tested, 0.79% active;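 active = activity above about 14%, limit read from the data; passing the limit was not always enough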
NR2E3 ag-1 – agonists of human NR2E3 nuclear receptor | inhibition of corepressor binding, % at 3.98 µM | CHO-S Gal4-NCOR/VP16-NR2E3 two-hybrid, luciferase | 360,000 tested, 0.35% active | Q9Y5X4 | AID 602229;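 active = inhibition above the mean of all tested compounds plus 3 SD, cut at about 70% in these data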;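 also: higher means lower luciferase signal from less NR2E3 corepressor binding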
Neddyl block – cullin neddylation inhibition | TR-FRET cullin neddylation, biochemical | 360,000 tested, 0.58% active | P61081+Q13564 | calls only at 25 µM | AID 651699; in the data active = inhibition above about 36%
Target sequence (P61081 whole entry, looked up): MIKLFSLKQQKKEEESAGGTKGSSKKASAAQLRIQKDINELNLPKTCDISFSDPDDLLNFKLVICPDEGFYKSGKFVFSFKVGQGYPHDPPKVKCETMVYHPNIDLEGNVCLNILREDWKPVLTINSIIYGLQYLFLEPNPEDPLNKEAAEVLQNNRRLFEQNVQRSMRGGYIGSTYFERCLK
Target sequence (Q13564 whole entry, looked up): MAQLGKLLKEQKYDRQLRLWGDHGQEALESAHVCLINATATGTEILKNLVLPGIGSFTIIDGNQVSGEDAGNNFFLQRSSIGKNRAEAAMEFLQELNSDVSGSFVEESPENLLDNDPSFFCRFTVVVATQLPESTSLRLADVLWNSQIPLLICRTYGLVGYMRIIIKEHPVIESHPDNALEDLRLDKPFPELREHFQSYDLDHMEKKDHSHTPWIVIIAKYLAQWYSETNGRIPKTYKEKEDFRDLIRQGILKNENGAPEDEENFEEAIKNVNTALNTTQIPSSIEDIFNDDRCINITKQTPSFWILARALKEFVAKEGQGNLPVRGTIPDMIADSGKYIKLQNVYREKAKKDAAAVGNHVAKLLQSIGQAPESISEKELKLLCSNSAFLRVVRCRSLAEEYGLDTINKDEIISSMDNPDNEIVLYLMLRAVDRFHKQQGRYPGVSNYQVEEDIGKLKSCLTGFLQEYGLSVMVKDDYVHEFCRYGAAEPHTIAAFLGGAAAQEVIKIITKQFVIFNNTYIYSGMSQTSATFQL
PG9 binder – binds the HIV-1 gp120 antibody PG9. TR-FRET gp120-PG9 antibody binding. inhibition, % at 6.7 µM. 360,000 tested, 0.43% active; in the data active = inhibition above about 8.5%
NR2E3 ag-2 – activates human photoreceptor nuclear receptor NR2E3. Q9Y5X4. GST-NR2E3/biotin-RetCOR TR-FRET, 1536-well. inhibition of corepressor binding, % at 4.78 µM. 320,000 tested, 0.12% active. AID 2300;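 active = percent inhibition above the cutoff of mean plus 3 SD of all tested compounds, set per screening campaign, cut at about 20% in these data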
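Material: NR2E3–RetCOR corepressor complex / Amount: 1.35 nM GST-NR2E3 / Medium: Tris pH 7.5 / Compound: single nominal compound dose of 4.8 µM / Incubation: 5 h at 4 °C / Technique: TR-FRET, Eu(K)-anti-GST donor, streptavidin-D2 acceptor, ex 340, em 617/671 nm / Read-out basis: percent loss of FRET ratio relative to control wells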
NR2E3 ag conf – confirmation of human NR2E3 agonists. shares compounds with NR2E3 ag-1. CHO-S mammalian two-hybrid NR2E3-NCOR, luciferase luminescence. inhibition, % at 3.98 µM. 2,300 tested, 51% active. AID 624378;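 active = average inhibition above a cutoff equal to the mean inhibition of all tested compounds plus one SD, cut at about 70% in these data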
VP16 counter – reduces GAL4-VP16 reporter signal in NR2E3 counterscreen; shares compounds with NR2E3 ag-1; CHO-S GAL4-VP16 luciferase reporter, luminescence; inhibition, % at 3.98 µM; 2,300 tested, 29% active; AID 624379;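 active = mean inhibition above a cutoff equal to the average over all tested compounds plus one standard deviation, cut at about 70% in these data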;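 also: luciferase from a UAS reporter driven by GAL4-VP16 transactivation; higher means less reporter light so more repression of VP16 activity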
Large screens that a line does not name were inactive (follow-up assays come after a bar, where shown). In the library only some 2% were active in any assay of this set; here they are far more common.

CCCNC(=O)CSCc1nc(-c2ccc(SC)cc2)oc1C	NR2E3 ag-1 82 | NR2E3 ag conf 78 | VP16 counter 79
CN(C)/C=N/c1c(C#N)cnn1-c1ccccc1	none
COc1cc(/C=C2/C(=N)N3C=CSC3=NC2=O)ccc1OCCCOc1ccccc1C	none
O=C(Nc1cc(Cl)ccc1F)C1CCCN(c2nnc(-n3cccc3)s2)C1 (centres undefined)	none (no result: NR2E3 ag-1, Neddyl block, PG9 binder, NR2E3 ag-2)
Cc1[nH]n2c(=O)cc(C(C)(C)C)nc2c1-c1ccccc1	none (not shown: Neddyl block) | NR2E3 ag conf 99.7 | VP16 counter 95.8
O=C(OC12CCCN(C1)/C(=C/c1ccncc1)C2)c1ccco1 (centres undefined)	none (no result: NR2E3 ag-1, Neddyl block, PG9 binder, NR2E3 ag-2)
COc1ccc(S(=O)(=O)Nc2ccc(Cc3ccncc3)cc2)cc1C	none (no result: NR1D1 modulator, PG9 binder) | NR2E3 ag conf inactive | VP16 counter inactive
CCC(=O)Nc1nc2ccc(NC(C)=O)cc2s1	none
COc1cccc2cc(-c3cn4ccc(C)cc4n3)c(=O)oc12	none
Cc1ccc(-c2nc3c(Br)cc(C)cn3c2Cc2cccc(Cl)c2)cc1	none (no result: NR2E3 ag-1, Neddyl block, NR2E3 ag-2)
Cc1ccc(S(=O)(=O)NC(=O)C2(C)CCN2C(=O)CC2CCCC2)nc1 (centres undefined)	none (no result: NR2E3 ag-2)
CC(C)Nc1nc(NCCOc2ccccc2Cl)c2sc(-c3ccccc3)cc2n1	none (no result: NR2E3 ag-2) | NR2E3 ag conf inactive | VP16 counter inactive
O=C(c1ccccc1)N1CC[C@H]2[C@H](CCCN2Cc2cc(F)cc(F)c2)C1	none (no result: NR2E3 ag-1, Neddyl block, PG9 binder, NR2E3 ag-2)
CCC1CCCCN1C(=O)c1cc(COc2ccc3ncccc3c2)on1 (centres undefined)	NR2E3 ag-1 83 | NR2E3 ag conf 96 | VP16 counter 87
COC(=O)[C@]1(C)CCC[C@@]2(C)C3CC[C@@]4(C)C[C@]3(CCC21)CC(=O)N4C (some centres undefined)	none
O=C(c1ccccc1)c1nn(-c2ccc(Cl)cc2)c(=O)cc1C(F)(F)F	NR2E3 ag-1 107.7 | NR2E3 ag conf 93.2 | VP16 counter inactive
Cc1[nH]n2c(=O)cc(-c3ccc([N+](=O)[O-])cc3)nc2c1-c1ccccc1	NR2E3 ag-1 96.7 | NR2E3 ag conf 99.2 | VP16 counter inactive
CCOC(=O)C1=CCN(S(=O)(=O)c2ccc(Cl)cc2)C1c1ccc(Br)cc1 (centres undefined)	none (no result: NR2E3 ag-1, Neddyl block, NR2E3 ag-2)
c1ccc(-c2nc3ccccn3c2NC2CCCC2)nc1	Neddyl block active | NR2E3 ag conf inactive | VP16 counter inactive
O=C(Nc1ccccc1Cc1ccccc1)c1ccccc1NS(=O)(=O)c1ccc(Cl)s1	NR2E3 ag-1 98 | NR2E3 ag conf 98 | VP16 counter 86
CCOC(=O)C1(C)CCCN(C(=O)c2ccc(C)c(F)c2)C1 (centres undefined)	none (no result: NR2E3 ag-2)
OCC[C@H]1NCc2cc(CO)cc(-c3ccccc3)c21	none (no result: NR2E3 ag-2)
Cc1csc(NC(=O)Cc2nn(C)c(=O)c3ccccc23)n1	none | NR2E3 ag conf inactive | VP16 counter inactive
CCCN1CCN(C(=O)c2cc(COc3ccc4ncccc4c3)on2)CC1	none | NR2E3 ag conf inactive | VP16 counter inactive
COCCNC(=O)c1nn2c(C(F)(F)F)cc(-c3ccccc3)nc2c1Br	none (no result: NR2E3 ag-2)
CCOC(=O)c1sc2nc3c(cc2c1N)C(=O)CC(C)(C)C3	none
O=C(Nc1ccccc1O)C(c1ccccc1)c1ccccc1	none | NR2E3 ag conf 83 | VP16 counter 72
CC(C)(C)c1ccc(C#C[C@@H]2C=C[C@H](O)[C@@H](COC(=O)Nc3ccccc3)O2)cc1	none (no result: NR2E3 ag-1, Neddyl block, NR2E3 ag-2)
c1ccc(CNc2nc(-c3ccccn3)nc3ccccc23)cc1	NR2E3 ag-1 95 | NR2E3 ag conf 99 | VP16 counter inactive
CCOC(=O)c1sc(N)c(C(=O)OC)c1C	none
c1ccc(-c2nnc(-c3ccccn3)nc2NC2CCCCC2)cc1	none | NR2E3 ag conf inactive | VP16 counter inactive
O=C(Nc1ccc(F)cc1)OCCN1C(=O)CCC12CCC(c1ccccc1)CC2 (centres undefined)	none (no result: NR2E3 ag-1, Neddyl block, PG9 binder, NR2E3 ag-2)
Cc1ccc(/C=C2\SC(=S)N(CCCC(=O)Nc3cccnc3)C2=O)cc1	NR2E3 ag-1 91 (no result: NR1D1 modulator, PG9 binder) | NR2E3 ag conf inactive | VP16 counter 90
CN1CCN(C(=O)c2cccc(-c3cnc4cnc(-c5ccccc5Oc5ccccc5)cn34)c2)CC1	none (not shown: Neddyl block, NR2E3 ag-2) | NR2E3 ag conf 70 | VP16 counter inactive
COc1ccc(C(=O)CSc2nnc(-c3ccc(S(=O)(=O)N4CCOCC4)cc3)o2)cc1	none
CC1(c2ccc3ccccc3c2)NC(=O)N(CC(=O)N2CCN(Cc3ccccc3)CC2)C1=O (centres undefined)	none (no result: NR1D1 modulator, PG9 binder) | NR2E3 ag conf 70 | VP16 counter inactive
O=C(Nc1nc2ncccn2c1-c1ccc(C(F)(F)F)cc1)C1CC1	none (no result: NR2E3 ag-1, Neddyl block, PG9 binder, NR2E3 ag-2)
Clc1ccccc1Sc1cnc2ccccc2n1	none
CC(C)(C)c1ccc(C(=O)O/N=C(\N)c2ccccc2)cc1	NR2E3 ag-1 81 | NR2E3 ag conf 78 | VP16 counter 74
COc1ccc(-c2cc(C(=O)c3c(N)n(C)c(=O)n(C)c3=O)c3ccccc3n2)cc1	none
CCCOc1ccc(C2C(C(=O)c3cc4ccccc4o3)=C(O)C(=O)N2c2cc(C)on2)cc1 (centres undefined)	none
COc1ccc(/C=C2\SC(=S)N(CCCC(=O)Nc3ccc(O)cc3)C2=O)cc1	NR2E3 ag-1 73 | NR2E3 ag conf inactive | VP16 counter inactive
COCCn1c(=NC(=O)c2cc(Cl)sc2Cl)sc2cc(S(N)(=O)=O)ccc21	none
CN(c1ccccc1)S(=O)(=O)c1ccc(Cl)c(C(=O)Nc2ccccc2N2CCOCC2)c1	none (no result: NR2E3 ag-2)
O=C(c1ccncc1)N1CC[C@H]2[C@H](CCCN2Cc2cc(F)cc(F)c2)C1	none (no result: NR2E3 ag-1, Neddyl block, PG9 binder, NR2E3 ag-2)
CN(CCc1ccccc1)C(=O)c1[nH]c(C(F)(F)F)nc1-c1ccccc1	none (no result: NR2E3 ag-2)
COc1ccc(Cl)cc1Cn1c(C)c(C(=O)NCc2cccc(Cl)c2)sc1=O	NR2E3 ag-1 76 (no result: NR2E3 ag-2) | NR2E3 ag conf 75 | VP16 counter inactive
CC(C)CN1C(=O)C[C@@]2(C(=O)N(C)c3ccc(NC(=O)C(F)(F)F)cc32)C1c1ccccc1 (some centres undefined)	none (no result: NR2E3 ag-1, Neddyl block, PG9 binder, NR2E3 ag-2)
O=C1C=CC2(O[C@H](c3ccccc3)[C@@H](c3ccccc3)O2)[C@H](Sc2ccccc2O)C1	none (no result: NR2E3 ag-2) | NR2E3 ag conf 92 | VP16 counter inactive
Cc1nc(CN(C)C(=O)c2cc(COc3ccc4ncccc4c3)on2)cs1	none | NR2E3 ag conf 87 | VP16 counter 78
COC(=O)c1cc2c(c3c4cc(F)ccc4n(S(=O)(=O)c4ccc(C)cc4)c13)C(=O)N(Cc1ccccc1OC)C2	none (no result: NR2E3 ag-1, Neddyl block, NR2E3 ag-2)
COc1ccc(-c2coc3c(C(=O)NCC(C)C)cccc23)c(C)c1	none (no result: NR2E3 ag-2)
C[C@@H]1Cc2cc(O)c(O)c(O)c2C(=O)O1	none (no result: NR2E3 ag-1, Neddyl block, PG9 binder, NR2E3 ag-2)
